Drawing on ChEMBL document CHEMBL4368930, “Synthesis and anti-HSV activity of tricyclic penciclovir and hydroxybutylguanine derivatives” (Bioorg Med Chem, 2019), this text covers EC50, MCC and IC50 for 8 compounds.

pEC50, pIC50: −log10 of the molar value.

Data set [1] deals with Human alphaherpesvirus 1. As to the kind of experiment: Antiviral activity against herpes simplex virus 1 KOS infected in HEL cells assessed as reduction in virus-induced cytopathogenicity by microscopic analysis. Type of data set: functional, organism-based. The conditions noted are these: Human alphaherpesvirus 1, strain KOS. For orientation: Protection from cytopathic effect is a common read-out in antiviral testing.

The subject of data set [2] is Human alphaherpesvirus 2. Description: Antiviral activity against herpes simplex virus 2 G infected in HEL cells assessed as reduction in virus-induced cytopathogenicity by microscopic analysis. Type of data set: functional, organism-based. Conditions: Human alphaherpesvirus 2, G. In outline:
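Confluent cell monolayers were inoculated with 100 CCID50 of virus or 20 PFU. After a 1–2 h adsorption, residual virus was removed and cultures were incubated with the test compounds at 200, 40, 8, 1.6 and 0.32 μM. Cytopathicity was scored once it was complete in untreated infected controls.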

Data set [3] deals with Human alphaherpesvirus 1. Description: Antiviral activity against thymidine kinase deficient and aciclovir resistant herpes simplex virus 1 KOS infected in HEL cells assessed as reduction in virus-induced cytopathogenicity by microscopic analysis. Conditions: Human alphaherpesvirus 1, strain KOS. The data set is classed as functional, organism-based.
Data set [4] can be described thus: Cytotoxicity against HEL cells assessed as effect on cell morphology at 0.32 to 200 uM by microscopic analysis. The data set is classed as cell-based. Conditions: human.
The subject of data set [5] is Human alphaherpesvirus 3. Description: Antiviral activity against Varicella-zoster virus Oka harboring thymidine kinase infected in HEL cells assessed as reduction in virus plaque formation. Type of data set: functional, organism-based. Conditions: Human alphaherpesvirus 3, Oka.
Data set [6] has as its system Human alphaherpesvirus 3. As to the kind of experiment: Antiviral activity against thymidine kinase deficient Varicella-zoster virus 07-1 infected in HEL cells assessed as reduction in virus plaque formation. The data set is classed as functional, organism-based. Conditions: Human alphaherpesvirus 3, 07-1, HEL.
The test system of data set [7] is Human betaherpesvirus 5. As to the kind of experiment: Antiviral activity against Human cytomegalovirus AD169 assessed as reduction in virus-induced cytopathogenicity by microscopic analysis. The data set is classed as functional, organism-based. The conditions noted are these: Human betaherpesvirus 5, strain AD169.
Data set [8] has as its system Human betaherpesvirus 5. Description: Antiviral activity against Human cytomegalovirus Davis assessed as reduction in virus-induced cytopathogenicity by microscopic analysis. The data set is classed as functional, organism-based. The conditions noted are these: Human betaherpesvirus 5, Davis.
Data set [9] deals with TERT-RPE1. As to the kind of experiment: Cytostatic activity against human hTERT-RPE1 cells. Type of data set: ADME, cell-based. The conditions noted are these: RPE-1. In outline: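 Cell proliferation was measured against the number of cells in untreated controls.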
Data set [10] relates to CAPAN-1. Description: Cytostatic activity against human Capan1 cells. Type of data set: ADME, cell-based.
Data set [11] in a line: Cytostatic activity against human HAP1 cells. The data set is classed as ADME, cell-based.
Data set [12] deals with NCI-H460. As to the kind of experiment: Cytostatic activity against human NCI-H460 cells. The data set is classed as ADME, cell-based.
Data set [13] can be described thus: Cytostatic activity against human DND41 cells. The data set is classed as ADME, cell-based.
Data set [14] deals with HL-60. As to the kind of experiment: Cytostatic activity against human HL60 cells. Type of data set: ADME, cell-based.
The subject of data set [15] is K562. As to the kind of experiment: Cytostatic activity against human K562 cells. Type of data set: ADME, cell-based.
Data set [16] has as its system Z-138. Description: Cytostatic activity against human Z138 cells. The data set is classed as ADME, cell-based.

Consider `COc1ccc(-c2cn3c(=O)c4ncn(CCC(CO)CO)c4nc3[nH]2)cc1`, for which the pEC50 is 5.82 in data set [1]; 6.10 in data set [2]; 6.10 in data set [3]; 4.17 in data set [5]; 4.00 in data set [6]; < 4.00 in data set [7]. Further, in [8], the negative-log EC50 (pEC50) is < 4.00. Besides, in data set [4], the MCC at up to 200 µM is > 100 µM. Also, the pIC50 in [9], in [10], in [11], in data set [12], in data set [13] and in data set [14] was < 4.00 throughout. The pIC50 in data set [15] and in [16] was < 4.00 throughout.
As for `CCOc1ccc(-c2cn3c(=O)c4ncn(CCC(CO)CO)c4nc3[nH]2)cc1`, the pEC50 in data set [1] is 4.12; in data set [2], < 4.70; in data set [3], < 4.00; in data set [5] it was < 4.00; in [6], < 4.00; in data set [7], < 4.00. The negative-log EC50 (pEC50) in [8] is < 4.00. For the same compound, in data set [4], the MCC at up to 200 µM is > 100 µM. For the same compound, the pIC50 in [9] was < 4.00; in data set [10], < 4.00; in data set [11], < 4.00; in [12] it was 4.02; in [13] it was < 4.00; in [14], < 4.00. Moreover, the negative logarithm of the IC50 (pIC50) in data set [15] and in data set [16] was < 4.00 each time.
For the compound `O=c1c2ncn(CCC(CO)CO)c2nc2[nH]c(-c3ccc(O)cc3)cn12`, the pEC50 is 5.12 in [1]; 5.64 in data set [2]; < 4.00 in data set [3]; 5.02 in [5]; ≤ 4.13 in [6]; < 4.00 in data set [7]. Also, the pEC50 in data set [8] is < 4.00. Further, the MCC at up to 200 µM in data set [4] is > 100 µM. Also, the pIC50 in data set [9], in [10], in data set [11], in [12], in data set [13] and in data set [14] was < 4.00 throughout. Also, the negative-log IC50 (pIC50) in data set [15] and in data set [16] was < 4.00 throughout.
Consider `Nc1nc2c(ncn2CCC(CO)CO)c(=O)[nH]1` [PENCICLOVIR], for which the pEC50 in data set [1] is 6.10; in [2] it was 6.70; in [3] it was 6.70; in [5], 5.46; in [6], 4.48; in [7], < 4.00. Further, in data set [8], the pEC50 was < 4.00. Moreover, the MCC at up to 200 µM in [4] was > 100 µM. The pIC50 is < 4.00 in [9]; 4.03 in [10]; < 4.00 in data set [11]; < 4.00 in data set [12]; < 4.00 in [13]; < 4.00 in data set [14]. In addition, the negative-log IC50 (pIC50) in data set [15] and in data set [16] was < 4.00 each time.
As to `O=c1c2ncn(CCC(CO)CO)c2nc2[nH]c(-c3ccc(Oc4ccccc4)cc3)cn12`, the negative-log EC50 (pEC50) in data set [1] was < 4.00; in data set [2], < 4.00; in data set [3], < 4.00; in data set [5], 4.20; in data set [6], < 4.00; in [7] it was < 4.00. In [8], the pEC50 is < 4.00. Also, in data set [4], the MCC at up to 200 µM was > 100 µM. The pIC50 was 4.77 in [9]; 4.33 in data set [10]; 4.36 in data set [11]; 4.33 in data set [12]; 4.04 in data set [13]; 4.20 in [14]. Besides, the negative-log IC50 (pIC50) in [15] and in data set [16] was < 4.00 each time.
Consider `O=c1c2ncn(CCC(CO)CO)c2nc2[nH]c(-c3ccccc3)cn12`, for which the negative logarithm of the EC50 (pEC50) in data set [1], in data set [2], in data set [3], in data set [5], in [6] and in data set [7] was < 4.00 each time. Further, the pEC50 in data set [8] is < 4.00. The MCC at up to 200 µM in [4] was > 100 µM. In addition, the pIC50 in data set [9] was 4.10; in data set [10], 4.23; in data set [11] it was < 4.00; in data set [12] it was < 4.00; in data set [13], < 4.00; in data set [14] it was < 4.00. In addition, the pIC50 in data set [15] and in [16] was < 4.00 in each case.
Turning to `O=c1c2ncn(CCC(CO)CO)c2nc2[nH]c(-c3ccc(F)cc3)cn12`, the pEC50 is 5.05 in data set [1]; 4.55 in data set [2]; 4.92 in data set [3]; < 4.00 in data set [5]; < 4.00 in data set [6]; < 4.00 in [7]. In data set [8], the pEC50 was < 4.00. Also, the MCC at up to 200 µM in [4] was > 100 µM. Moreover, the pIC50 is < 4.00 in data set [9]; 4.08 in data set [10]; < 4.00 in data set [11]; < 4.00 in [12]; < 4.00 in [13]; < 4.00 in data set [14]. Also, the pIC50 in data set [15] and in [16] was < 4.00 throughout.
As for `O=c1c2ncn(CCC(CO)CO)c2nc2[nH]c(-c3ccc4c(c3)OCO4)cn12`, the pEC50 in [1] was 4.35; in [2], 4.39; in data set [3], < 4.00; in data set [5], < 4.70; in data set [6], < 4.00; in [7], < 4.00. Also, in data set [8], the pEC50 was < 4.00. Moreover, the MCC at up to 200 µM in data set [4] was ≥ 100 µM. The pIC50 was < 4.00 in data set [9]; 4.10 in [10]; < 4.00 in [11]; < 4.00 in data set [12]; < 4.00 in data set [13]; < 4.00 in data set [14]. Also, the pIC50 in data set [15] and in data set [16] was < 4.00 in each case.

The pEC50 is the EC50 on a negative log10 scale, so that one unit is a factor of ten. One may read the pIC50 as the negative decadic logarithm of the IC50, by convention in mol/L. Lower therefore signals a large IC50.
